Data on 36 compounds can be found in PubChem BioAssay AID809 (SRMLSC, 2007).

Calls of active or inactive are those of the source.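 Rule for the calls: active = EC50 for reversing nicotinamide-shortened yeast lifespan at or below a set limit; inactive = EC50 above that limit.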

This assay has as its system S. cerevisiae DeaD BB579, nicotinamide rescue growth, OD615 48 h. In words: BB579 yeast growth restoration under nicotinamide – S. cerevisiae, yeast lifespan extension project, dose response (AID 809). Summed up: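 System – S. cerevisiae DeaD strain BB579 · Buffer or medium – CSMM-D glucose restrictive medium · Times – culture pre-incubation 4 h, then compound exposure 48 h, both 30 °C · Signal – OD615 absorbance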
For orientation: EC50 means the concentration needed to bring the measured effect to its halfway point. In the case of `CCCNC(=O)CCC(NS(=O)(=O)c1ccc(C)cc1)C(=O)NCCC` (stereo unspecified), the EC50 was > 10 µM (inactive).
For the compound `O=C(COc1ccc2ccccc2c1)Nc1cccc(C(=O)Nc2ccccc2C(=O)O)c1`, the EC50 was 8.35 µM.
With `CCCC[n+]1c(-c2ccc(Cl)cc2Cl)csc1Nc1ccccc1`, the EC50 was > 10 µM (inactive).
Consider `CCCCC1C(=O)CC[C@H]2[C@@H]1CC(=O)[C@@H]2C/C=C\CCCC(=O)O` (stereo partly specified), for which the concentration for a half-maximal effect (EC50) is 8.1 µM.
With `Cc1[nH]nc2nc3c(c(OC(=O)c4ccccc4)c12)c(=O)n(C)c(=O)n3C`, the EC50 was 1.75 µM.
Consider `O=C(NCC1CCCO1)c1c(O)c2ccccc2[nH]c1=O` (stereo unspecified), for which the EC50 was > 10 µM (inactive).
For the compound `Cc1cc(C)n(-c2ccc(OCC(=O)O)nn2)n1`, the EC50 was > 10 µM (inactive).
Take `CCOC(=O)C1Cc2cc3c(cc2C1=O)CC(C(=O)OCC)C3=O` (stereo unspecified): the concentration giving a half-maximal response (EC50) is 5.89 µM.
Consider `COc1cc(OC)cc(-c2nc3ccccc3c(=O)n2OC(=O)c2ccc(Br)cc2)c1`, for which the EC50 is 6.14 µM.
Take `CCCCC(=Nc1ccccc1OC)C1=C(O)CC(c2ccccc2)CC1=O` (stereo unspecified): the EC50 is 4.5 µM.
As for `O=C(Oc1ccc([N+](=O)[O-])cc1)c1ccc2ccccc2n1`, the EC50 was > 10 µM (inactive).
With `COc1ccc(-c2cc(N)n(S(=O)(=O)c3c(F)c(F)c(F)c(F)c3F)n2)cc1OC` the figure was 6.84 µM; with `O=C(Oc1ccc2c(c1)OCO2)C12CC3CC(CC(C3)C1)C2`, > 10 µM (inactive).
As to `Cc1ccc(S(=O)(=O)Nc2ccccc2/C=N/c2nc3ccccc3n2C(C)C)cc1`, the EC50 is > 10 µM (inactive).
With `COc1ccc(CCN2C(=O)C(O)=C(C(=O)c3ccco3)C2c2cccs2)cc1OC` (stereo unspecified), the EC50 was 8.94 µM.
With `COc1cccc(/C=C/C(=O)c2c(O)cc(C)oc2=O)c1O` the figure was > 10 µM (inactive).
Take `COc1ccc2c(=O)c3c(=O)n(Cc4ccco4)c(-c4ccco4)nc3oc2c1`: the EC50 was 9.69 µM.
Take `CCc1ccc(C(=O)CN2C(=O)NC(C)(CCc3ccccc3)C2=O)cc1` (stereo unspecified): the EC50 was > 10 µM (inactive).
The figure for `CN1C(=O)NC(c2ccc(O)cc2)C(C(=O)c2cccs2)C1(O)C(F)(F)F` (stereo unspecified) is > 10 µM (inactive).
On to `CCOc1ccc(OCC(=O)c2c(O)c3ccccc3oc2=O)cc1`, for which the EC50 was 3.4 µM.
With `CCOC(=O)C1=C(C)Nc2nc(=S)[nH]n2C1c1ccc(Cl)cc1` (stereo unspecified) the figure was 5.46 µM.
Regarding `O=C(NC(=S)NNS(=O)(=O)c1ccccc1)c1ccc([N+](=O)[O-])cc1`, the EC50 was > 10 µM (inactive).
The figure for `CCCc1cc(=O)oc2cc(C)c(CN3CCCC3)c(O)c12` is 6.15 µM; for `CC(c1ccco1)N(C(=O)c1ccccc1NS(=O)(=O)c1cc([N+](=O)[O-])ccc1Cl)c1ccccn1` (stereo unspecified) it is 9.17 µM.
For `CCOC(=O)c1c(NC(=O)C2C3C=CC(C3)C2C(=O)O)sc2c1CCC(CC)C2` (stereo unspecified), the EC50 is > 10 µM (inactive).
The figure for `CCCCn1c(=O)c2c(O)cc(=O)oc2c2ccccc21` is 5.94 µM; for `O=c1c2ccccc2nc(-c2ccc(Cl)c(Cl)c2)n1O` it is > 10 µM (inactive).
Consider `O=C(O)c1ccc(O)c(N2C(=O)Nc3ccccc3N2O)c1`, for which the EC50 was > 10 µM (inactive).
Consider `Cc1ccc(N2NC(=O)/C(=C\c3cc4c(cc3[N+](=O)[O-])OCO4)C2=O)cc1C`, for which the EC50 is > 10 µM (inactive).
On to `CC1(C)CC2c3cccc(C(=O)O)c3C(=O)N2c2c1ccc1ccccc21` (stereo unspecified), for which the EC50 was 2.84 µM.
On to `O=C1/C(=C/c2cccnc2)CCC/C1=C\c1cccnc1`, for which the EC50 was 7.04 µM.
The figure for `Cc1c(NC(=O)C(=O)/C=C(\O)c2ccc(Cl)cc2)c(=O)n(-c2ccccc2)n1C` is 3.19 µM; for `Cc1cc(C(=O)CN2C(=O)NC(C)(CC(C)C)C2=O)c(C)n1-c1ccc2c(c1)OCO2` (stereo unspecified) it is > 10 µM (inactive); for `O=S(=O)(ON(c1ccccc1)S(=O)(=O)c1ccccc1)c1ccccc1` it is > 10 µM (inactive).
For the compound `Cc1ccc(C(C2=C(O)CC(C)(C)CC2=O)C2C(=O)CC(C)(C)CC2=O)o1` (stereo unspecified), the EC50 was 6.35 µM.
Turning to `O=C(Oc1cc(=O)n2ccccc2n1)c1ccccc1`, the EC50 was 7.19 µM.
